Laboratory results reported in ChEMBL document CHEMBL1142866, “Synthesis and preliminary evaluation of 18F- or 11C-labeled bicyclic nucleoside analogues as potential probes for imaging varicella-zoster virus thymidine kinase gene expression using positron emission tomography” (J Med Chem, 2007).
Calls of active or inactive are those of the source. No cut-off for these calls is given here.

What was measured:
[1] = Inhibition of recombinant VZV TK assessed as [CH3-H3]dThd phosphorylation; set-up: species or system Human alphaherpesvirus 3
Method in brief: (§1)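 Purified recombinant VZV TK (7.75 ng), HSV-1 TK (226 ng) or cytosolic TK-1 (455 ng). Buffer: 50 mM Tris-HCl pH 8.0, 2.5 mM MgCl2, 10 mM DTT, 2.5 mM ATP, 1.0 mg/mL BSA, 10 mM NaF, 1 µM [CH3-3H]dThd final. Incubated 30 min at 37 °C (linear range) with graded compound concentrations. Product caught on DE-81 disks, washed, scintillation-counted. IC50 is 50% inhibition of dThd phosphorylation.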

OST [2] = experiment: Cytostatic activity against OST TK-/HSV1 TK+ cells at 0.038 uM; format: functional, cell-based; settings: Homo sapiens
Method in brief: (§2)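 OST TK- control cells and OST TK- cells expressing HSV-1 TK or VZV TK were cultured 5 days with graded compound concentrations. Cells were then trypsinized and counted on a Coulter counter. CC50 is the concentration in µM that reduces cell number by 50%.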

Thymidine kinase = target: T1, Thymidine kinase (Human alphaherpesvirus 1, UniProt Q9QNF7); experiment: Inhibition of recombinant HSV-1 TK assessed as [CH3-H3]dThd phosphorylation; method in brief: as §1
T1 sequence (Q9QNF7 whole entry): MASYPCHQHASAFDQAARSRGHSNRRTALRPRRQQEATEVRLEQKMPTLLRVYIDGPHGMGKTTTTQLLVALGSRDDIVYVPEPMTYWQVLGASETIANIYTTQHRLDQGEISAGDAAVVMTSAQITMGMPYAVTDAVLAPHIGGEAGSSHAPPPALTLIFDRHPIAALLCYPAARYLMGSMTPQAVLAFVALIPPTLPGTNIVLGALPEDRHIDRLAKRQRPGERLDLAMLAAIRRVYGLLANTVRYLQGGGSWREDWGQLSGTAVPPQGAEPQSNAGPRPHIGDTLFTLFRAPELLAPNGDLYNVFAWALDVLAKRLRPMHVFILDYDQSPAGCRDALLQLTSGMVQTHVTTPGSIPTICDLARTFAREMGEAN

[3] = Biodistribution in spleen/pancreas of NMRI mouse after 2 mins; format: ADME, organism-based; settings: in vivo
Method in brief: (§3)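 Male NMRI mice (30-40 g) under ketamine/xylazine i.p. anesthesia received 0.1 mL of HPLC-purified 18F tracer (0.1 mCi/mL) or 11C tracer (1 mCi/mL) in water for injection via tail vein. Killed by decapitation at 2 or 60 min (n = 3 per time). Blood, organs and carcass weighed and gamma-counted. %ID = organ cpm/total cpm recovered. Blood mass taken as 7% of body mass. Mean ± SD.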

[4] = Biodistribution in spleen/pancreas of NMRI mouse assessed as standard uptake value after 60 mins; format: ADME, organism-based; settings: in vivo, 1 h
Brain [5] = experiment: Biodistribution in brain of NMRI mouse assessed as standard uptake value after 2 mins; format: ADME, organism-based; settings: in vivo
[6] = Biodistribution in spleen/pancreas of NMRI mouse after 60 mins; format: ADME, organism-based; settings: in vivo, 1 h; method in brief: as §3
Lung [7] = experiment: Biodistribution in lung of NMRI mouse assessed as standard uptake value after 2 mins; format: ADME, organism-based; settings: in vivo
Plasma [8] = experiment: Metabolic stability in mouse plasma assessed as radioactivity after 30 mins; format: ADME, cell-free; settings: 0.5 h
Method in brief: (§4)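 Normal mice given 0.35-0.4 mCi of 11C tracer i.v. and decapitated at 2 or 30 min (plasma; one mouse per time) or 30/60 min (urine). EDTA plasma separated by centrifugation; urine used untreated. Samples spiked with authentic compound and run on Oasis HLB in series with C18, eluted with 0.05 M ammonium acetate/acetonitrile 70:30 at 1 mL/min. 1-mL fractions gamma-counted; intact tracer taken as % recovered radioactivity.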

[9] = Biodistribution in carcass of NMRI mouse after 2 mins; format: ADME, organism-based; settings: in vivo; method in brief: as §3
Blood [10] = experiment: Biodistribution in blood of NMRI mouse assessed as standard uptake value after 2 mins; format: ADME, organism-based; settings: in vivo
[11] = Drug uptake in human 293T cells transduced with LacZ gene after 1 hr; format: ADME, cell-based; settings: hek-293t
Method in brief: (§5)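 Lentivirally transduced 293T cells (VZV-tk or LacZ control) plated in triplicate at 200 000 cells/well. After 24 h, 0.25 mL fresh medium with 5 µCi of the 18F tracer (3 h) or 30 µCi of the 11C tracer (1 h) added; 37 °C, 5% CO2. Cells washed thrice with ice-cold PBS, lysed, gamma-counted. Uptake given as % total radioactivity per mg protein (Bio-Rad assay); n = 3, unpaired two-sided t-test.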

Brain [12] = experiment: Biodistribution in brain of NMRI mouse after 60 mins; format: ADME, organism-based; settings: in vivo, 1 h; method in brief: as §3
[13] = Partition coefficient, log P at pH 7.4; format: physicochemical; settings: octanol/water
Method in brief: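 HPLC-purified radiotracer partitioned between 1-octanol and 0.025 M phosphate buffer pH 7.4. Vortexed 2 min at room temperature, centrifuged 5 min, aliquots of both phases gamma-counted. P = octanol cpm/buffer cpm after density and mass correction; n = 6.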

Liver [14] = experiment: Biodistribution in liver of NMRI mouse after 60 mins; format: ADME, organism-based; settings: in vivo, 1 h; method in brief: as §3
Heart [15] = experiment: Biodistribution in heart of NMRI mouse after 60 mins; format: ADME, organism-based; settings: in vivo, 1 h; method in brief: as §3
Kidney [16] = experiment: Biodistribution in kidney of NMRI mouse after 60 mins; format: ADME, organism-based; settings: in vivo, 1 h; method in brief: as §3
[17] = Ratio of drug uptake in LV-VZVTK-1-P transduced cells to LV-LacZ-I-P transduced 293T cells after 1 hr; format: ADME, cell-based; settings: human
Method in brief: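 Lentivirally transduced 293T cells (VZV-tk or LacZ control), plated in triplicate at 200 000 cells/well. After 24 h, given fresh medium with 30 µCi HPLC-purified 11C-labelled tracer per well, then 1 h at 37 °C in 5% CO2. Washed thrice in ice-cold PBS, lysed, gamma-counted, normalized to Bio-Rad protein (% total radioactivity/mg protein). VZV-tk/LacZ ratio, n = 3, unpaired Student t-test.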

Plasma [18] = experiment: Metabolic stability in mouse plasma assessed as radioactivity after 2 mins; format: ADME, cell-free; method in brief: as §4
Heart [19] = experiment: Biodistribution in heart of NMRI mouse assessed as standard uptake value after 60 mins; format: ADME, organism-based; settings: in vivo, 1 h
[20] = Biodistribution in urine of NMRI mouse after 60 mins; format: ADME, organism-based; settings: in vivo, 1 h; method in brief: as §3
Kidney [21] = experiment: Biodistribution in kidney of NMRI mouse assessed as standard uptake value after 2 mins; format: ADME, organism-based; settings: in vivo
Lung [22] = experiment: Biodistribution in lung of NMRI mouse after 2 mins; format: ADME, organism-based; settings: in vivo; method in brief: as §3
Lung [23] = experiment: Biodistribution in lung of NMRI mouse assessed as standard uptake value after 60 mins; format: ADME, organism-based; settings: in vivo, 1 h
[24] = Biodistribution in urine of NMRI mouse after 2 mins; format: ADME, organism-based; settings: in vivo; method in brief: as §3
Intestine [25] = experiment: Biodistribution in intestine of NMRI mouse after 60 mins; format: ADME, organism-based; settings: in vivo, 1 h; method in brief: as §3
Blood [26] = experiment: Biodistribution in blood of NMRI mouse after 2 mins; format: ADME, organism-based; settings: in vivo; method in brief: as §3
[27] = Metabolic stability in mouse urine after 30 mins; format: ADME, tissue-based; settings: read-out: Stability; method in brief: as §4
Liver [28] = experiment: Biodistribution in liver of NMRI mouse after 2 mins; format: ADME, organism-based; settings: in vivo; method in brief: as §3
Heart [29] = experiment: Biodistribution in heart of NMRI mouse after 2 mins; format: ADME, organism-based; settings: in vivo; method in brief: as §3
[30] = Drug uptake in human 293T cells transduced with VZV-tk gene after 1 hr; format: ADME, cell-based; settings: hek-293t; method in brief: as §5
[31] = Metabolic stability in mouse urine after 60 mins; format: ADME, tissue-based; settings: read-out: Stability; method in brief: as §4
[32] = Biodistribution in carcass of NMRI mouse after 60 mins; format: ADME, organism-based; settings: in vivo, 1 h; method in brief: as §3
[33] = Biodistribution in spleen/pancreas of NMRI mouse assessed as standard uptake value after 2 mins; format: ADME, organism-based; settings: in vivo
Brain [34] = experiment: Biodistribution in brain of NMRI mouse after 2 mins; format: ADME, organism-based; settings: in vivo; method in brief: as §3
Intestine [35] = experiment: Biodistribution in intestine of NMRI mouse after 2 mins; format: ADME, organism-based; settings: in vivo; method in brief: as §3
Blood [36] = experiment: Biodistribution in blood of NMRI mouse after 60 mins; format: ADME, organism-based; settings: in vivo, 1 h; method in brief: as §3
Heart [37] = experiment: Biodistribution in heart of NMRI mouse assessed as standard uptake value after 2 mins; format: ADME, organism-based; settings: in vivo
Liver [38] = experiment: Biodistribution in liver of NMRI mouse assessed as standard uptake value after 2 mins; format: ADME, organism-based; settings: in vivo
Brain [39] = experiment: Biodistribution in brain of NMRI mouse assessed as standard uptake value after 60 mins; format: ADME, organism-based; settings: in vivo, 1 h
Liver [40] = experiment: Biodistribution in liver of NMRI mouse assessed as standard uptake value after 60 mins; format: ADME, organism-based; settings: in vivo, 1 h
Kidney [41] = experiment: Biodistribution in kidney of NMRI mouse after 2 mins; format: ADME, organism-based; settings: in vivo; method in brief: as §3
Blood [42] = experiment: Biodistribution in blood of NMRI mouse assessed as standard uptake value after 60 mins; format: ADME, organism-based; settings: in vivo, 1 h
Kidney [43] = experiment: Biodistribution in kidney of NMRI mouse assessed as standard uptake value after 60 mins; format: ADME, organism-based; settings: in vivo, 1 h
Lung [44] = experiment: Biodistribution in lung of NMRI mouse after 60 mins; format: ADME, organism-based; settings: in vivo, 1 h; method in brief: as §3
OST [45] = experiment: Cytotoxicity against OST cells expressing VZV TK; format: cell-based; settings: human; method in brief: as §2
[46] = target: T2, Thymidine kinase, cytosolic (Homo sapiens, UniProt P04183); experiment: Inhibition of recombinant cytosolic TK-1 assessed as [CH3-H3]dThd phosphorylation; method in brief: as §1
T2 sequence (P04183 whole entry): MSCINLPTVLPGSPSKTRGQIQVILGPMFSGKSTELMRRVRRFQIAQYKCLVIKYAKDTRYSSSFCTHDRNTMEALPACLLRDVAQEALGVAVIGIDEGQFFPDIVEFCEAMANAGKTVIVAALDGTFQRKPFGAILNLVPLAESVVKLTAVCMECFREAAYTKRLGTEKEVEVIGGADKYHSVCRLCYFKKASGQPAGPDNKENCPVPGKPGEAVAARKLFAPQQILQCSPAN

OST [47] = experiment: Cytotoxicity against OST cells expressing HSV1 TK; format: cell-based; settings: human; method in brief: as §2

Nc1nc(O)c2ncn(CCC(CO)CO)c2n1 [PENCICLOVIR]
IC50 [1]: > 50 µM
Activity (OST [2]): Active

Nc1nc2c(ncn2CCC(CO)CF)c(=O)[nH]1 (stereo not drawn)
IC50 (Thymidine kinase): 9 µM

[11CH3]Oc1cccc(-c2cc3cn([C@H]4C[C@H](O)[C@@H](CO)O4)c(=O)nc3o2)c1
Drug uptake [3]: 2.4 %ID
Drug uptake [4]: 0.1
Drug uptake (Brain [5]): 0.1
Drug uptake [6]: 0.1 %ID
Drug uptake (Lung [7]): 1
Stability (Plasma [8]): 80%
Drug uptake [9]: 25.3 %ID
Drug uptake (Blood [10]): 0.8
Drug uptake [11]: 0.24%
Drug uptake (Brain [12]): 0 %ID
logD [13]: 1.27
Drug uptake (Liver [14]): 3.7 %ID
Drug uptake (Heart [15]): 0 %ID
Drug uptake (Kidney [16]): 0.3 %ID
Ratio [17]: 53
Stability (Plasma [18]): 98%
Drug uptake (Heart [19]): 0
Drug uptake [20]: 28.2 %ID
Drug uptake (Kidney [21]): 12.4
Drug uptake (Lung [22]): 0.7 %ID
Drug uptake (Lung [23]): 0
Drug uptake [24]: 0.2 %ID
Drug uptake (Intestine [25]): 63.7 %ID
Drug uptake (Blood [26]): 5.4 %ID
remaining at 0.5 h [27]: 90%
Drug uptake (Liver [28]): 21.3 %ID
Drug uptake (Heart [29]): 0.5 %ID
Drug uptake [30]: 12.8%
remaining at 1 h [31]: 90%
Drug uptake [32]: 3.5 %ID
Drug uptake [33]: 2.7
Drug uptake (Brain [34]): 0 %ID
Drug uptake (Intestine [35]): 25.6 %ID
Drug uptake (Blood [36]): 0.2 %ID
Drug uptake (Heart [37]): 1
Drug uptake (Liver [38]): 3.7
Drug uptake (Brain [39]): 0
Drug uptake (Liver [40]): 0.7
Drug uptake (Kidney [41]): 21.7 %ID
Drug uptake (Blood [42]): 0
Drug uptake (Kidney [43]): 0.2
Drug uptake (Lung [44]): 0 %ID

O=c1nc2oc(-c3cccc(OCCF)c3)cc2cn1[C@H]1C[C@H](O)[C@@H](CO)O1
Activity (OST [45]): Not Active
IC50 (Thymidine kinase): > 500 µM
IC50 [1]: 53 µM
IC50 [46]: > 500 µM
Activity (OST [47]): Not Active

O=c1nc2oc(-c3ccc(F)cc3)cc2cn1[C@H]1C[C@H](O)[C@@H](CO)O1
IC50 (Thymidine kinase): > 500 µM
IC50 [1]: 0.18 µM
IC50 [46]: > 500 µM

COc1cccc(-c2cc3cn([C@H]4C[C@H](O)[C@@H](CO)O4)c(=O)nc3o2)c1
Activity (OST [45]): Not Active
IC50 (Thymidine kinase): > 500 µM
IC50 [1]: 4.8 µM
IC50 [46]: > 500 µM
Activity (OST [47]): Not Active
